Results published in ChEMBL document CHEMBL3124806, “Imidazopyridine-fused [1,3]-diazepinones: synthesis and antiproliferative activity” (Eur J Med Chem, 2014).
Calls of active or inactive are those of the source. The calls are words filed in the database; no cut-off is given here.

Columns and labels:
[1] = target: Mitogen-activated protein kinase kinase kinase kinase 4 (Homo sapiens) (UniProt O95819); assay: Inhibition of human HGK at 10 uM
How it was run: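 Kinase selectivity panel of 19 protein tyrosine kinases and 30 serine/threonine kinases, run by a contract lab (CEREP). Each compound was tested at a single dose of 10 μM in duplicate.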

[2] = test system: MDA-MB-435; assay: Induction of apoptosis in human MDA-MB-435 cells assessed as dispersed and rounded cells at 5 uM after 20 hrs by Hoechst 33342 staining-based phase-contrast microscopy; type: functional, cell-based
How it was run: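 MDA-MB-435 human melanoma cells were grown in Ham's F12/DMEM (1:1) with 10% FCS and antibiotics at 37 °C under 5% CO₂. Cells were exposed to 5 μM compound or left untreated. They were imaged by phase-contrast microscopy 20 h after treatment.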

[3] = test system: MDA-MB-435; assay: Cell cycle arrest in human MDA-MB-435 cells assessed as accumulation at subG1 phase at 5 uM after 48 hrs by propidium iodide staining-based FACS analysis (reference value: 0.1%); type: functional
[4] = test system: MDA-MB-435; assay: Cell cycle arrest in human MDA-MB-435 cells assessed as accumulation at S phase at 5 uM after 48 hrs by propidium iodide staining-based FACS analysis (reference value: 22.8%); type: functional
[5] = test system: MDA-MB-435; assay: Cytotoxicity against human MDA-MB-435 cells at 5 uM after 24 hrs by MTT assay; type: functional
How it was run: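 MDA-MB-435 cells in DMEM/Ham's F12 (1:1) with 10% FCS, 37 °C, 5% CO2. Time course at a fixed 5 µM, incubated 8, 16, 24 or 48 h. Viability then read by MTT reduction (0.5 mg/mL, 4 h), formazan dissolved in EtOH/DMSO, absorbance at 540 nm, as percent living cells.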

[6] = test system: MDA-MB-435; assay: Cytotoxicity against human MDA-MB-435 cells after 48 hrs by MTT assay; type: functional, cell-based; conditions: MDA-MB-435, 48 h
How it was run: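 Melanoma lines grown at 37 °C in humidified 5% CO2: MDA-MB-435 in DMEM/Ham's F12 1:1 with 10% FCS and antibiotics, SK-MEL-2 in RPMI-1640 with 10% FCS. Cells plated 24 h, then exposed 48 h to 100–0.01 µM (dilutions from fresh 100 µM stock in medium). MTT 0.5 mg/mL added for 4 h, crystals dissolved in EtOH/DMSO 1:1, absorbance read at 540 nm. Mean ± SD of three independent experiments.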

[7] = Cytotoxicity against human CAL-1 cells assessed as cell growth at 10 uM after 48 hrs by MTT assay relative to untreated control; type: functional; conditions: CAL1, 48 h, read-out: Activity
How it was run: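 CAL1 melanoma cells grown in DMEM with 2 mM L-glutamine and 10% FCS at 37 °C, 5% CO2. Seeded at 10^4 cells/well, grown 24 h, then treated 48 h across 100–0.01 μM (compounds dissolved in medium). Read-out: 0.5 mg mL⁻¹ MTT for 4 h, crystals dissolved in EtOH/DMSO 1:1, absorbance at 540 nm.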

[8] = test system: T47D; assay: Cytotoxicity against human T47D cells after 48 hrs by SRB assay; type: functional
How it was run: (§1)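 NCI-60 five-dose mode on the full human tumour line panel. Concentrations ran from 100 to 0.01 µM with 48 h continuous exposure. Growth was estimated by SRB protein staining against untreated controls, and IC50 values were derived from the dose–response.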

[9] = test system: ACHN; assay: Cytotoxicity against human ACHN cells after 48 hrs by SRB assay; type: functional
How it was run: (§2)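 NCI-60 five-dose testing, 100 to 0.01 µM, under a 48 h continuous-exposure protocol. Growth estimated by SRB protein assay, read spectrophotometrically against untreated controls; IC50 derived from the dose-response.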

[10] = test system: A498; assay: Cytotoxicity against human A498 cells after 48 hrs by SRB assay; type: functional; conditions: A498, 48 h; how it was run: as §2
[11] = test system: SK-OV-3; assay: Cytotoxicity against human SKOV3 cells after 48 hrs by SRB assay; type: functional; conditions: SK-OV-3, 48 h; how it was run: as §1
[12] = test system: OVCAR-3; assay: Cytotoxicity against human OVCAR3 cells after 48 hrs by SRB assay; type: functional; conditions: OVCAR-3, 48 h
How it was run: (§3)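 NCI-60 five-dose screen: cells exposed continuously for 48 h across 100 to 0.01 µM. Growth or viability estimated by sulforhodamine B protein staining, read spectrophotometrically against untreated controls; IC50 taken from the dose-response.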

[13] = test system: UACC-62; assay: Cytotoxicity against human UACC62 cells after 48 hrs by SRB assay; type: functional; conditions: UACC-62, 48 h; how it was run: as §1
[14] = Cytotoxicity against human UACC257 cells after 48 hrs by SRB assay; type: functional; conditions: UACC-257, 48 h; how it was run: as §1
[15] = test system: MDA-MB-435; assay: Cytotoxicity against human MDA-MB-435 cells after 48 hrs by SRB assay; type: functional, cell-based; conditions: MDA-MB-435, 48 h; how it was run: as §3
[16] = test system: SNB-19; assay: Cytotoxicity against human SNB19 cells after 48 hrs by SRB assay; type: functional; conditions: SNB-19, 48 h; how it was run: as §1
[17] = test system: SF-268; assay: Cytotoxicity against human SF268 cells after 48 hrs by SRB assay; type: functional; conditions: SF-268, 48 h; how it was run: as §3
[18] = test system: KM12; assay: Cytotoxicity against human KM12 cells after 48 hrs by SRB assay; type: functional; conditions: KM12, 48 h; how it was run: as §2
[19] = test system: COLO 205; assay: Cytotoxicity against human COLO205 cells after 48 hrs by SRB assay; type: functional; conditions: COLO 205, 48 h; how it was run: as §2
[20] = test system: NCI-H522; assay: Cytotoxicity against human NCI-H522 cells after 48 hrs by SRB assay; type: functional; conditions: NCI-H522, 48 h; how it was run: as §3
[21] = test system: HOP-92; assay: Cytotoxicity against human HOP92 cells after 48 hrs by SRB assay; type: functional; conditions: HOP-92, 48 h; how it was run: as §2
[22] = test system: RPMI-8226; assay: Cytotoxicity against human RPMI8226 cells after 48 hrs by SRB assay; type: functional; conditions: RPMI-8226, 48 h; how it was run: as §3
[23] = test system: MOLT-4; assay: Cytotoxicity against human MOLT4 cells after 48 hrs by SRB assay; type: functional; conditions: MOLT-4, 48 h; how it was run: as §3
[24] = test system: K562; assay: Cytotoxicity against human K562 cells after 48 hrs by SRB assay; type: functional; conditions: K562, 48 h; how it was run: as §2
[25] = read-out: LC50 (the source's name)

Sequence of Mitogen-activated protein kinase kinase kinase kinase 4 (Homo sapiens) (O95819 2-1239 limits assumed): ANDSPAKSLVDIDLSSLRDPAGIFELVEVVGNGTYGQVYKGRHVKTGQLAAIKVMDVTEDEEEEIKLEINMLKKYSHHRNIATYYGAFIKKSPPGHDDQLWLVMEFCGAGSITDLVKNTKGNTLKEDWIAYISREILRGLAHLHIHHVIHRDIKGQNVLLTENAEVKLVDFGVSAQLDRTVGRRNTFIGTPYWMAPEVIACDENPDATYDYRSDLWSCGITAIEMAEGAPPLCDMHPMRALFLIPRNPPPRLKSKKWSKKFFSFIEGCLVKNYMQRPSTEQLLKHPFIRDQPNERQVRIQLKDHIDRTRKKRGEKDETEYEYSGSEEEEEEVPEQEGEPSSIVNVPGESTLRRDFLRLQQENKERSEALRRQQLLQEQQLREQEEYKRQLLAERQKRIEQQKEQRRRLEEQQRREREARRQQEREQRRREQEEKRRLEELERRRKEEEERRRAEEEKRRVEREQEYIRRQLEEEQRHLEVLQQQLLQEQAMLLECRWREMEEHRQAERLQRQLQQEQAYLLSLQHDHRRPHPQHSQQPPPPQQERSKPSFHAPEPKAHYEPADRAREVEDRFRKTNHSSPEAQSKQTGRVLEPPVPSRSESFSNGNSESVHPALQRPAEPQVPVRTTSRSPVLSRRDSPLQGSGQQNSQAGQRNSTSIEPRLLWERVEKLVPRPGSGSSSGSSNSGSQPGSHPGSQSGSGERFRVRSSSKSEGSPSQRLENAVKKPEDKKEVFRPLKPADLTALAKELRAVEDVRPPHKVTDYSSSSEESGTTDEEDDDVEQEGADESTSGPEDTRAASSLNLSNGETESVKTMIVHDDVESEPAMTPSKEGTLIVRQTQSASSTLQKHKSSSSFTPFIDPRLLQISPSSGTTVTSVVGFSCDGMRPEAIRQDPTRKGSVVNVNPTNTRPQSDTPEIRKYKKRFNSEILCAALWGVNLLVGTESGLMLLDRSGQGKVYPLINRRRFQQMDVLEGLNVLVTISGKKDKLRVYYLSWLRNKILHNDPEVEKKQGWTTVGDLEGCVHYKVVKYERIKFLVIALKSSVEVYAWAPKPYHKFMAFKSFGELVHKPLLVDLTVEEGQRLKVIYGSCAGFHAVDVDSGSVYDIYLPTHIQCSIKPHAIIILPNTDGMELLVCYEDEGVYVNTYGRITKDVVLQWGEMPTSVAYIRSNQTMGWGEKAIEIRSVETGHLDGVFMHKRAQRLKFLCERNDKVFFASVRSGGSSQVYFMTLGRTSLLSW

C[C@@H]1NC(c2ccc(Br)cc2)=Nc2nc3ccccn3c2C1=O
inhibition [1]: 50% | Activity [2]: Active | Activity [3]: 8.6% | Activity [4]: 30.8% | Activity [5]: 10% | IC50 [6]: 1700 nM | growth at 10 µM [7]: 12% | GI50 [8]: 46.2 µM | TGI [8]: > 100 µM | CC50 [8, 25]: > 100 µM | GI50 [9]: 6.75 µM | TGI [9]: > 100 µM | CC50 [9, 25]: > 100 µM | GI50 [10]: 3.26 µM | TGI [10]: 38.2 µM | CC50 [10, 25]: > 100 µM | GI50 [11]: 4.41 µM | TGI [11]: > 100 µM | CC50 [11, 25]: > 100 µM | GI50 [12]: 3.34 µM | TGI [12]: 17.8 µM | CC50 [12, 25]: > 100 µM | GI50 [13]: 4.35 µM | TGI [13]: > 100 µM | CC50 [13, 25]: > 100 µM | GI50 [14]: 35.2 µM | TGI [14]: > 100 µM | CC50 [14, 25]: > 100 µM | GI50 [15]: 1330 nM | IC50 [15]: 1300 nM | LC50 [15]: > 100 µM | TGI [15]: 7.1 µM | GI50 [16]: 7.45 µM | TGI [16]: > 100 µM | CC50 [16, 25]: > 100 µM | GI50 [17]: 17.2 µM | TGI [17]: > 100 µM | CC50 [17, 25]: > 100 µM | GI50 [18]: 3.39 µM | TGI [18]: > 100 µM | CC50 [18, 25]: > 100 µM | GI50 [19]: 1870 nM | TGI [19]: 4.75 µM | CC50 [19, 25]: 95.8 µM | GI50 [20]: 3.23 µM | TGI [20]: 18.4 µM | CC50 [20, 25]: > 100 µM | GI50 [21]: 1160 nM | TGI [21]: 22.9 µM | CC50 [21, 25]: > 100 µM | GI50 [22]: 7.31 µM | TGI [22]: > 100 µM | CC50 [22, 25]: > 100 µM | GI50 [23]: 12.8 µM | TGI [23]: > 100 µM | CC50 [23, 25]: > 100 µM | GI50 [24]: 4.13 µM | TGI [24]: > 100 µM | CC50 [24, 25]: > 100 µM
